Experimental data from ChEMBL document CHEMBL1136718, “Synthesis and cytotoxic activity of carboxamide derivatives of benzo[b][1,6]naphthyridines” (J Med Chem, 2003).

Legend:
Mus musculus [1] = experiment: Number of mice(with Colon 38 tumors) cured after treatment of 200 mg/kg/day dose given as 2 times in a day for 7 days out of 5 mice; type: functional
Mus musculus [2] = experiment: In vivo antitumor activity against subcutaneous Colon 38 tumors in mice determined as delay in growth after 200 mg/kg/day dose given as 2 times in a day for 7 days; type: functional
P388 = experiment: Growth inhibitory activity against murine P388 leukemia cells; type: functional, cell-based; settings: Mus musculus
Outline: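 P388 murine leukemia cells plated at 4.5 × 10³/well and exposed to drug for 3 days. Growth read by [3H]TdR uptake. IC50 is the concentration reducing cell number to 50% of control. Independent assays done in duplicate.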

Mus musculus [3] = experiment: Number of mice(with Colon 38 tumors) cured after treatment of 13.3 mg/kg/day dose given as 3 times in a day for 4 days out of 5 mice; type: functional
Mus musculus [4] = experiment: In vivo antitumor activity against subcutaneous Colon 38 tumors in mice determined as delay in growth after 13.3 mg/kg/day dose given as 3 times in a day for 4 days; type: functional
[5] = Ratio of growth inhibitory activity against human Jurkat leukemia cell line (JLD- resistant to doxorubicin) to that of Jurkat leukemia cell line; type: functional
Outline: (§1)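 Parent Jurkat (JL_C) cells and the amsacrine-resistant (JL_A) or doxorubicin-resistant (JL_D) sublines each seeded at 3.75 × 10³/well. Cultured 4 days with drug and read by sulforhodamine assay. The ratio is the subline IC50 divided by the JL_C IC50. Duplicate independent assays.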

Mus musculus [6] = experiment: In vivo antitumor activity against subcutaneous Colon 38 tumors in mice determined as delay in growth after 45 mg/kg/day dose given as 3 times in a day for 4 days; type: functional
Mus musculus [7] = experiment: Number of mice(with Colon 38 tumors) cured after treatment of 45 mg/kg/day dose given as 3 times in a day for 4 days out of 5 mice; type: functional
Jurkat = experiment: Growth inhibitory activity against human Jurkat leukemia cell line (JLC); type: functional, cell-based
Outline: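 Human Jurkat leukemia (JL_C) cells seeded at 3.75 × 10³/well and grown 4 days with drug. Growth read by sulforhodamine assay. IC50 is the drug concentration that reduces cell number to 50% of control cultures. Independent assays run in duplicate.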

[8] = Ratio of growth inhibitory activity against human Jurkat leukemia cell line (JLA- resistant to amsacrine) to that of Jurkat leukemia cell line; type: functional; outline: as §1
[9] = system: Lewis lung carcinoma cell line; experiment: Growth inhibitory activity against murine Lewis lung carcinoma cell line; type: functional, cell-based; settings: Mus musculus
Outline: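 Lewis lung carcinoma cells seeded at 10³/well and cultured 4 days with drug. Growth measured by sulforhodamine assay. IC50 is the concentration reducing cell number to 50% of control cultures. Independent duplicate assays.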

Mus musculus [10] = experiment: Number of mice(with Colon 38 tumors) cured after treatment of 30 mg/kg/day single dose out of 5 mice; type: functional
Mus musculus [11] = experiment: In vivo antitumor activity against subcutaneous Colon 38 tumors in mice determined as delay in growth after 30 mg/kg/day single dose; type: functional
Mus musculus [12] = experiment: Number of mice(with Colon 38 tumors) cured after treatment of 3.9 mg/kg/day single dose out of 5 mice; type: functional
Outline: (§2)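 BDF1 mice bearing subcutaneous Colon 38 tumors (flank implants of 1 mm³ fragments) were treated at a diameter of about 4-6 mm. They received one intraperitoneal dose of the hydrochloride salt in distilled water, 0.01 mL/g. A cure is a mouse with no measurable tumor 20 days after treatment began, reported over the total mice per group.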

Mus musculus [13] = experiment: Number of mice(with Colon 38 tumors) cured after treatment of 2.6 mg/kg/day single dose out of 5 mice; type: functional; outline: as §2
Mus musculus [14] = experiment: In vivo antitumor activity against subcutaneous Colon 38 tumors in mice determined as delay in growth after 2.6 mg/kg/day single dose; type: functional
Outline: (§3)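 Colon 38 fragments (1 mm³) implanted subcutaneously in one flank of BDF1 mice. Treated at a tumor diameter of about 4-6 mm (7-8 days), five mice per group. A single intraperitoneal dose was given as the hydrochloride in distilled water, 0.01 mL/g. Calipers three times weekly, volume = 0.52a²b. Growth delay is the time for mean volume to reach 4-fold the pretreatment volume.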

Mus musculus [15] = experiment: In vivo antitumor activity against subcutaneous Colon 38 tumors in mice determined as delay in growth after 3.9 mg/kg/day single dose; type: functional; outline: as §3
Mus musculus [16] = experiment: Number of mice(with Colon 38 tumors) cured after treatment of 5.9 mg/kg/day single dose out of 5 mice; type: functional; outline: as §2
Mus musculus [17] = experiment: In vivo antitumor activity against subcutaneous Colon 38 tumors in mice determined as delay in growth after 5.9 mg/kg/day single dose; type: functional; outline: as §3
Mus musculus [18] = experiment: Number of mice(with Colon 38 tumors) cured after treatment of 2.6 mg/kg/day dose given as 3 times in a day for 4 days out of 5 mice; type: functional
Mus musculus [19] = experiment: In vivo antitumor activity against subcutaneous Colon 38 tumors in mice determined as delay in growth after 2.6 mg/kg/day dose given as 3 times in a day for 4 days; type: functional
Mus musculus [20] = experiment: Number of mice(with Colon 38 tumors) cured after treatment of 5.9 mg/kg/day single dose out of 10 mice; type: functional; outline: as §2
Mus musculus [21] = experiment: In vivo antitumor activity against subcutaneous Colon 38 tumors in mice determined as delay in growth after 8.9 mg/kg/day single dose; type: functional; outline: as §3
Mus musculus [22] = experiment: Number of mice(with Colon 38 tumors) cured after treatment of 8.9 mg/kg/day single dose out of 4 mice; type: functional; outline: as §2
Mus musculus [23] = experiment: Number of mice(with Colon 38 tumors) cured after treatment of 3.9 mg/kg/day single dose out of 4 mice; type: functional; outline: as §2
Mus musculus [24] = experiment: Number of mice(with Colon 38 tumors) cured after treatment of 13.3 mg/kg/day single dose out of 5 mice; type: functional; outline: as §2
Mus musculus [25] = experiment: In vivo antitumor activity against subcutaneous Colon 38 tumors in mice determined as delay in growth after 13.3 mg/kg/day single dose; type: functional; outline: as §3
Mus musculus [26] = experiment: Number of mice(with Colon 38 tumors) cured after treatment of 8.9 mg/kg/day single dose out of 5 mice; type: functional; outline: as §2
Mus musculus [27] = experiment: In vivo antitumor activity against subcutaneous Colon 38 tumors in mice determined as delay in growth after 65 mg/kg/day dose given as 3 times in a day for 4 days; type: functional
Mus musculus [28] = experiment: Number of mice(with Colon 38 tumors) cured after treatment of 65 mg/kg/day dose given as 3 times in a day for 4 days out of 5 mice; type: functional
Mus musculus [29] = experiment: In vivo antitumor activity against subcutaneous Colon 38 tumors in mice determined as delay in growth after 3.9 mg/kg/day dose given as 3 times in a day for 4 days; type: functional
Mus musculus [30] = experiment: Number of mice(with Colon 38 tumors) cured after treatment of 3.9 mg/kg/day dose given as 3 times in a day for 4 days out of 5 mice; type: functional
Mus musculus [31] = experiment: Number of mice(with Colon 38 tumors) cured after treatment of 65 mg/kg/day dose given as 2 times in a day for 2 days out of 5 mice; type: functional
Mus musculus [32] = experiment: In vivo antitumor activity against subcutaneous Colon 38 tumors in mice determined as delay in growth after 65 mg/kg/day dose given as 2 times in a day for 2 days; type: functional

| Structure (SMILES) | IC50 (P388) [nM] | IC50 (Jurkat) [nM] | IC50 [9] [nM] | Ratio [5] | Ratio [8] | other results |
| --- | --- | --- | --- | --- | --- | --- |
| COc1cc(NS(C)(=O)=O)ccc1Nc1c2ccccc2nc2ccccc12 [AMSACRINE] |  |  |  |  |  | Cures (Mus musculus [3]): 0; Growth delay (Mus musculus [4]): 2 days |
| COc1cc([C@@H]2c3cc4c(cc3[C@@H](O[C@@H]3O[C@@H]5CO[C@@H](C)O[C@H]5[C@H](O)[C@H]3O)[C@H]3COC(=O)[C@H]23)OCO4)cc(OC)c1O [ETOPOSIDE] | 150 | 160 | 180 | 90 | 13 | Growth delay (Mus musculus [6]): 1.5 days; Cures (Mus musculus [7]): 0 |
| Cc1cccc2cc3c(=O)n(CCN(C)CCCN(C)CCn4cc(C(=O)NCCN(C)C)c5nc6c(C)cccc6cc5c4=O)cc(C(=O)NCCN(C)C)c3nc12 | 22 | 1 | 4.7 | 0.4 | 0.3 |  |
| COc1cccc2c1C(=O)c1c(O)c3c(c(O)c1C2=O)C[C@@](O)(C(=O)CO)C[C@@H]3O[C@H]1C[C@H](N)[C@H](O)[C@H](C)O1 [DOXORUBICIN] |  |  |  | 13 | 4.4 | Cures (Mus musculus [18]): 0; Growth delay (Mus musculus [19]): 8 days |
| CC[C@@]1(O)C(=O)OCc2c1cc1n(c2=O)Cc2cc3ccccc3nc2-1 [CAMPTOTHECIN] |  |  |  | 1.4 | 2 |  |
| CCc1c2c(nc3ccc(OC(=O)N4CCC(N5CCCCC5)CC4)cc13)-c1cc3c(c(=O)n1C2)COC(=O)[C@]3(O)CC [IRINOTECAN] |  |  |  |  |  | Growth delay (Mus musculus [27]): 7 days; Cures (Mus musculus [28]): 0 |
| COc1cccc2c1C(=O)c1c(O)c3c(c(O)c1C2=O)C[C@@](O)(C(C)=O)C[C@@H]3O[C@H]1C[C@H](N)[C@H](O)[C@H](C)O1 [DAUNORUBICIN] |  |  |  |  |  | Growth delay (Mus musculus [29]): 0 days; Cures (Mus musculus [30]): 0 |
| Cc1cc2c3c(cccc3n1)C(=O)c1cccc(C(=O)NCCN(C)C)c1-2 |  |  |  | 2.5 | 2.5 | Cures (Mus musculus [31]): 5; Growth delay (Mus musculus [32]): >20 days |
| O=C1c2c(O)ccc(O)c2C(=O)c2c(NCCNCCO)ccc(NCCNCCO)c21 [MITOXANTRONE] |  |  |  |  |  | Growth delay (Mus musculus [29]): 2 days; Cures (Mus musculus [30]): 0 |

Now from value to molecule, other results behind:

| IC50 (P388) [nM] | IC50 (Jurkat) [nM] | IC50 [9] [nM] | Structure (SMILES) | Ratio [5] | Ratio [8] | other results |
| --- | --- | --- | --- | --- | --- | --- |
| 71 |  |  | CN(C)CCNC(=O)c1cccc2cc3ccccc3nc12 |  |  | Cures (Mus musculus [1]): 0; Growth delay (Mus musculus [2]): 13 days |
| 11 | 26 | 10 | Cc1cccc2cc3c(O)ncc(C(=O)NCCN(C)C)c3nc12 | 2.6 | 1.9 | Cures (Mus musculus [10]): 0; Growth delay (Mus musculus [11]): 14 days |
| 12 | 9.4 | 4.4 | COc1ccc(-n2cc(C(=O)NCCN(C)C)c3nc4c(C)cccc4cc3c2=O)cc1OC | 1.5 | 1.3 | Cures (Mus musculus [12]): 4; Cures (Mus musculus [13]): 0; Growth delay (Mus musculus [14]): 16 days; Growth delay (Mus musculus [15]): >20 days |
| 54 | 123 | 50 | CN(C)CCNC(=O)c1cn(CCN(C)C)c(=O)c2cc3ccccc3nc12 | 1.1 | 0.8 |  |
| 6.8 | 8.5 | 3.7 | Cc1cccc2cc3c(=O)n(CCN(C)C)cc(C(=O)NCCN(C)C)c3nc12 | 0.9 | 0.7 | Cures (Mus musculus [16]): 0; Growth delay (Mus musculus [17]): 14 days |
| 2.1 | 6.7 | 1.7 | Cc1cccc2cc3c(=O)n(C)cc(C(=O)NCCN(C)C)c3nc12 | 7.9 | 5.6 | Cures (Mus musculus [20]): 10; Growth delay (Mus musculus [21]): >20 days; Cures (Mus musculus [22]): 4; Cures (Mus musculus [23]): 4; Growth delay (Mus musculus [15]): >20 days; Growth delay (Mus musculus [17]): >20 days |
| 14 | 51 | 15 | CCCCn1cc(C(=O)NCCN(C)C)c2nc3c(C)cccc3cc2c1=O | 3 | 2.3 | Cures (Mus musculus [16]): 0; Cures (Mus musculus [24]): 5; Growth delay (Mus musculus [25]): >20 days; Growth delay (Mus musculus [17]): 18 days |
| 2.4 |  |  | Cc1cccc2cc3c(NCCN(C)C)ncc(C(=O)NCCN(C)C)c3nc12 |  |  | Growth delay (Mus musculus [21]): 6 days; Cures (Mus musculus [26]): 0 |
| 14 |  |  | CN(C)CCNC(=O)c1cn(C)c(=O)c2cc3ccccc3nc12 |  |  |  |
| 590 | 1070 | 161 | Cc1cccc2cc3c(=O)n([C@@H](C)c4ccccc4)cc(C(=O)NCCN(C)C)c3nc12 | 1.1 | 0.8 |  |
